One molecule from ChEMBL document CHEMBL5661979, “Pharmacological inhibition of BMK1 suppresses tumor growth through promyelocytic leukemia protein” (Cancer Cell, 2010) can be followed below.

Calls of active or inactive are those of the source. No cut-off for these calls is given here. Bounds are passed on as bounds.

Data set [1] addresses Serine/threonine-protein kinase greatwall (Homo sapiens, UniProt Q96GX5). Put plainly: Inhibition of MASTL in human HeLa cells lysate pre incubated for 15 mins followed by ATP acyl phosphate probe addition and measured after 10 mins by LC-MS/MS analysis. It is filed as subcellular.
Data set [2] deals with DNA-dependent protein kinase catalytic subunit (Homo sapiens, UniProt P78527). The experiment in a line: Inhibition of PRKDC in human HeLa cells lysate pre incubated for 15 mins followed by ATP acyl phosphate probe addition and measured after 10 mins by LC-MS/MS analysis. It is filed as subcellular.
Data set [3] deals with Cyclin-dependent kinase 5 (Homo sapiens, UniProt Q00535). Put plainly: Inhibition of CDK5 in human HeLa cells lysate pre incubated for 15 mins followed by ADP acyl phosphate probe addition and measured after 10 mins by LC-MS/MS analysis. It is filed as subcellular. In outline: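 KiNativ profiling in HeLa lysate (5 mg/mL total protein). Lysate incubated 15 min with inhibitor at 50, 10, 2, 0.8 or 0 μM. ATP or ADP acylphosphate probe then added (5 μM final) and reacted 10 min. Reaction stopped with urea and analysed by targeted MS, using up to four fragment ions per kinase peptide-probe conjugate. % inhibition taken against untreated lysate. Run in duplicate.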
Chain of Cyclin-dependent kinase 5 (Q00535 whole entry, the tested form may be a part): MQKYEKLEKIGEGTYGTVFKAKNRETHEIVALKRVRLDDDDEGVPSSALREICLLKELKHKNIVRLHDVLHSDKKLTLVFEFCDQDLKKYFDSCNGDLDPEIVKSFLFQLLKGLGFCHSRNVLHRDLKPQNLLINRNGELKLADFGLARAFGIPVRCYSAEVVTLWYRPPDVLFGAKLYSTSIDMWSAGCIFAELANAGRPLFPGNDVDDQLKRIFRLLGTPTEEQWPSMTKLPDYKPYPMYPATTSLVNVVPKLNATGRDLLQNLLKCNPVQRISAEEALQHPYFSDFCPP

The target of data set [4] is Serine/threonine-protein kinase ULK2 (Homo sapiens, UniProt Q8IYT8). The experiment in a line: Inhibition of ULK2 in human HeLa cells lysate pre incubated for 15 mins followed by ADP acyl phosphate probe addition and measured after 10 mins by LC-MS/MS analysis. It is filed as subcellular.
Chain of Serine/threonine-protein kinase ULK2 (Q8IYT8 whole entry): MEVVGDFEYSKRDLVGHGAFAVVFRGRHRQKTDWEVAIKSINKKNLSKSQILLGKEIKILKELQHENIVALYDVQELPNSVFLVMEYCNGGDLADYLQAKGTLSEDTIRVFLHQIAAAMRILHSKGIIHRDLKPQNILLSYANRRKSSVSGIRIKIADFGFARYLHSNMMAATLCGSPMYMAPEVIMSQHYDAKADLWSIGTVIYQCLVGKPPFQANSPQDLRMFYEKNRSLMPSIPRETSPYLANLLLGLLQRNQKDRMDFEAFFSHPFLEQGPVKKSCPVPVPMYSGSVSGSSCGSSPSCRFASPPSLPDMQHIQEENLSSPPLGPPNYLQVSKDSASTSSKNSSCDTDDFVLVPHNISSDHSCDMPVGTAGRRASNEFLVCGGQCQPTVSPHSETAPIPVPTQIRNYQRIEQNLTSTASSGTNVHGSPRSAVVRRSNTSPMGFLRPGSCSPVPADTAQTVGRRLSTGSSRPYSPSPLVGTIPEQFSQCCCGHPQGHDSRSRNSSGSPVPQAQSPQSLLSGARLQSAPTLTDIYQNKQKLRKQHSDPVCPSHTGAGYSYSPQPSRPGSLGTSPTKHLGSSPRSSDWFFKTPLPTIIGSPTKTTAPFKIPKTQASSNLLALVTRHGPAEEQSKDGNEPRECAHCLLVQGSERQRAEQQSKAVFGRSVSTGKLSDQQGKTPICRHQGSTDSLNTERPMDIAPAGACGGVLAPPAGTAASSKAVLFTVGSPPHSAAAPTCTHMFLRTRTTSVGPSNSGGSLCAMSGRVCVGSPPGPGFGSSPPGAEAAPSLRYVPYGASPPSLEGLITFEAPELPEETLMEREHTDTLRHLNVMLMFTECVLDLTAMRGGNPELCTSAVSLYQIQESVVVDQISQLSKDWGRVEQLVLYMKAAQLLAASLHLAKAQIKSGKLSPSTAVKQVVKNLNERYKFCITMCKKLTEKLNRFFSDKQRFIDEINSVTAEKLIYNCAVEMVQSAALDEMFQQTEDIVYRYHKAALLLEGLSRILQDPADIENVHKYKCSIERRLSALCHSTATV
Data set [5] is described as follows: Inhibition of PRKX/PRKY in human HeLa cells lysate at 50 uM pre incubated for 15 mins followed by ADP acyl phosphate probe addition and measured after 10 mins by LC-MS/MS analysis relative to control. The note with it: 25 min, condition cancer.
In data set [6] the target is T1, Serine/threonine-protein kinase Sgk3 (Homo sapiens) (UniProt Q96BR1).
T1 sequence (whole entry): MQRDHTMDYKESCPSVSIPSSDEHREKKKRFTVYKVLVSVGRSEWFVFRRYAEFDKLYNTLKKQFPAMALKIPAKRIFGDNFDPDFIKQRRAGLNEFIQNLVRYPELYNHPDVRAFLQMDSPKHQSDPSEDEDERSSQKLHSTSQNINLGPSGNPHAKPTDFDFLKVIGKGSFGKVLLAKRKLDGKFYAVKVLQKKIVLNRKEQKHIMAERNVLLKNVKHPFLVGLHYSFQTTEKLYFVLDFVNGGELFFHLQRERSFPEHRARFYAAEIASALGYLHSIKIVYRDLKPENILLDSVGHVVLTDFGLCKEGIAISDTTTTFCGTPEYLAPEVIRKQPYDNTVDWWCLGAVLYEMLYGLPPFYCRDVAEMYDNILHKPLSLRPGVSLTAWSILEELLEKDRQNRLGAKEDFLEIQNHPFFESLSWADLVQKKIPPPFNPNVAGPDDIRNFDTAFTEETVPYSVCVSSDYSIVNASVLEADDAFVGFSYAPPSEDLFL
The experiment in a line: Inhibition of SGK3 in human HeLa cells lysate at 10 uM pre incubated for 15 mins followed by ADP acyl phosphate probe addition and measured after 10 mins by LC-MS/MS analysis relative to control. Type of data set: subcellular. The note with it: time 25.0 min.

Data set [7] deals with T2, Phosphatidylinositol 5-phosphate 4-kinase type-2 alpha (Homo sapiens) (UniProt P48426).
T2 sequence (whole entry): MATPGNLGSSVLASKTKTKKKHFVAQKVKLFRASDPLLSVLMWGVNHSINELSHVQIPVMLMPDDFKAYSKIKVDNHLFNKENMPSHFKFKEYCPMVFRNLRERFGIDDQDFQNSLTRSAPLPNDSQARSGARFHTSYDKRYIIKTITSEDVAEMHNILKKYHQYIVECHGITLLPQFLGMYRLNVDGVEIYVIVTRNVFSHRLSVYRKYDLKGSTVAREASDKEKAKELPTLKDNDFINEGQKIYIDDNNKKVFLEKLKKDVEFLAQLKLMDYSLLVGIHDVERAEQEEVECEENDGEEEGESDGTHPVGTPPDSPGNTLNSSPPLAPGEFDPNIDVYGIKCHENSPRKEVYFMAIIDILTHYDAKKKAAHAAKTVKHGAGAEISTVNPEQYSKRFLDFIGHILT
Put plainly: Inhibition of PIP5K2A LIP1 site in human HeLa cells lysate at 2 uM pre incubated for 15 mins followed by ADP acyl phosphate probe addition and measured after 10 mins by LC-MS/MS analysis relative to control. The note with it: time 25.0 min. It is filed as subcellular.

Data set [8] has as its target T3, Dual specificity mitogen-activated protein kinase kinase 3 (Homo sapiens) (UniProt P46734).
T3 sequence (whole entry): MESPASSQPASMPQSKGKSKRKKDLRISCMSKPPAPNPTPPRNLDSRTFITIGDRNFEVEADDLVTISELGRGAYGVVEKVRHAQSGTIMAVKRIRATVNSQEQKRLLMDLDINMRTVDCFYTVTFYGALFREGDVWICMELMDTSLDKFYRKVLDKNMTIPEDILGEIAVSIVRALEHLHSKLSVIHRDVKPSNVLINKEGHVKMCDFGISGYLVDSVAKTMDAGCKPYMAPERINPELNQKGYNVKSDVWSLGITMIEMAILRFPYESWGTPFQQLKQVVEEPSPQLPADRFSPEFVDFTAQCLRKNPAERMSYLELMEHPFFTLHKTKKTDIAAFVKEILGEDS
Put plainly: Inhibition of MAP2K3 in human HeLa cells lysate at 2 uM pre incubated for 15 mins followed by ADP acyl phosphate probe addition and measured after 10 mins by LC-MS/MS analysis relative to control. It is filed as subcellular. To be noted: time 25.0 min.

Data set [9] concerns the target Serine/threonine-protein kinase Nek1 (Homo sapiens) (UniProt Q96PY6). Put plainly: Inhibition of NEK1 in human HeLa cells lysate at 50 uM pre incubated for 15 mins followed by ATP acyl phosphate probe addition and measured after 10 mins by LC-MS/MS analysis relative to control. The note with it: time 25.0 min. It is filed as subcellular.
In data set [10] the target is Casein kinase I isoform alpha (Homo sapiens, UniProt P48729). The experiment in a line: Inhibition of CK1alpha in human HeLa cells lysate at 2 uM pre incubated for 15 mins followed by ATP acyl phosphate probe addition and measured after 10 mins by LC-MS/MS analysis relative to control. To be noted: time 25.0 min. It is filed as subcellular.
Chain of Casein kinase I isoform alpha (P48729 2-337 limits assumed): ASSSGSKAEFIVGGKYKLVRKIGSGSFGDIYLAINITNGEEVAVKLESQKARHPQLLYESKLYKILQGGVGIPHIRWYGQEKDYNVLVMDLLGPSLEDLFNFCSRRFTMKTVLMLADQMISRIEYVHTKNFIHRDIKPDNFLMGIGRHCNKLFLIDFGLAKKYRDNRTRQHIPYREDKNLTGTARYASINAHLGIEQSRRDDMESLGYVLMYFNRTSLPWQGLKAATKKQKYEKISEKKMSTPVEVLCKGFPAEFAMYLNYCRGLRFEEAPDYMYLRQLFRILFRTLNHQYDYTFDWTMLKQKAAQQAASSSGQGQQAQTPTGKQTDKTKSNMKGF
The target of data set [11] is Serine/threonine-protein kinase DCLK2 (Homo sapiens, UniProt Q8N568). Put plainly: Binding affinity to DCAMKL2 (unknown origin) assessed as dissociation constant by ATP-competition binding assay.
Chain of Serine/threonine-protein kinase DCLK2 (Q8N568 whole entry): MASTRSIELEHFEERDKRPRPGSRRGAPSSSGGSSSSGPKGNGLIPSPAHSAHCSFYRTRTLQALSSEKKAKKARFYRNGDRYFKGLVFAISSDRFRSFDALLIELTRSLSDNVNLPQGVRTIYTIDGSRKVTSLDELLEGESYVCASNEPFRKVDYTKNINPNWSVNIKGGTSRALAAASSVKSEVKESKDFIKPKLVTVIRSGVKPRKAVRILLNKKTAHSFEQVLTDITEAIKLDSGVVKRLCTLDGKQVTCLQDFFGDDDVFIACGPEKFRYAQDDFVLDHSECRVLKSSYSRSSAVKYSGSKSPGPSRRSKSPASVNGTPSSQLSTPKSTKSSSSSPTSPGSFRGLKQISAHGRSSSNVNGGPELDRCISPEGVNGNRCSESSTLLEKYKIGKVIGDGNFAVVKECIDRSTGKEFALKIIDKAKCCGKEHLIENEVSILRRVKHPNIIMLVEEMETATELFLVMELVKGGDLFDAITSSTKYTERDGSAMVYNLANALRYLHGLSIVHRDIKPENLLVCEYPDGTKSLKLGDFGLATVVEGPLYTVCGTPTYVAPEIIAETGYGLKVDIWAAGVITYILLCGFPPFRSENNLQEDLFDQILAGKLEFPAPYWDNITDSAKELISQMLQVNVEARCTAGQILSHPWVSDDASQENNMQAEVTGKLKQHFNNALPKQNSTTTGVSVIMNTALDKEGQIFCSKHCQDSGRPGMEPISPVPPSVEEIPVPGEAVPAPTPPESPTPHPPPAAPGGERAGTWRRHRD
The nature of data set [12]: Cmax in Sprague-Dawley rat at 2 mg/kg, po measured up to 8 hrs by LC-MS/MS analysis. It is filed as ADME, organism-based. To be noted: in vivo. In outline:
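Sprague-Dawley rats given one intravenous dose or one oral dose of 2 mg/kg. Plasma drug concentrations were followed over time, with samples taken out to 8 hr after dosing. PK parameters (clearance, volume of distribution, half-life, oral bioavailability, Cmax) were calculated from these concentration–time data.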

A short description of data set [13]: Tmax in Sprague-Dawley rat at 2 mg/kg, po measured up to 8 hrs by LC-MS/MS analysis. It is filed as ADME, organism-based. The note with it: in vivo.
Data set [14] relates to HeLa. Put plainly: Antitumor activity against human HeLa cells xenografted in NOD/SCID mouse assessed as decrease in BrdU incorporation in cell nuclei in tumor at 50 mg/kg, ip by fluorescence microscopic analysis. It is filed as functional, organism-based. In outline: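 HeLa or LL/2 tumor sections from treated and control xenograft mice were stained with anti-BrdU antibody and DAPI and imaged by fluorescence microscopy. n = 6 mice, 9 slices.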
Background: Xenograft models place foreign cells or tissue in a host animal.

Chain of Serine/threonine-protein kinase greatwall (Q96GX5 whole entry): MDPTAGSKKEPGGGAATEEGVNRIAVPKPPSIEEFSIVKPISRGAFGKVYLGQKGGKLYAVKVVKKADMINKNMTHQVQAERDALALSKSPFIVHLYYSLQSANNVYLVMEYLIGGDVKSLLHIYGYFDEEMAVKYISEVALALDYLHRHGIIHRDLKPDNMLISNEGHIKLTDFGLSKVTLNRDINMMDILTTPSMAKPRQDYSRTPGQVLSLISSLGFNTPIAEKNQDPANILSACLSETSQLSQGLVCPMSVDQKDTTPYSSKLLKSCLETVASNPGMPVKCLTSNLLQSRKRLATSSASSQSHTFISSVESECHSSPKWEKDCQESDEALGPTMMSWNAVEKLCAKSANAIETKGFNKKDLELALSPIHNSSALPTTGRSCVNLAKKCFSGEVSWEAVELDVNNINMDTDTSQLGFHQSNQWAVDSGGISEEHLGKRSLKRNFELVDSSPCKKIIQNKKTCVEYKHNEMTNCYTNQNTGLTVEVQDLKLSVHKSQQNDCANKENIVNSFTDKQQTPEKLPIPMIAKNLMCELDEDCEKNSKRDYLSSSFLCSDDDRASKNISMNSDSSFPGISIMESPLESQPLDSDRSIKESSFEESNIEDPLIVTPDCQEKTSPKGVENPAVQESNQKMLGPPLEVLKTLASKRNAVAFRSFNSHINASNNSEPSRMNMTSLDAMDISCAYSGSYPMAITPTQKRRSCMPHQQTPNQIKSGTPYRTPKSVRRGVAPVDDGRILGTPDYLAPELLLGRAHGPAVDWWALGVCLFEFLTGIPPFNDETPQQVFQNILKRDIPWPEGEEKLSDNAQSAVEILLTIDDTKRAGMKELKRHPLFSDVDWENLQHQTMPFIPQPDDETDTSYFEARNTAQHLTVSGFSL
Chain of Serine/threonine-protein kinase Nek1 (Homo sapiens) (Q96PY6 whole entry, canonical isoform): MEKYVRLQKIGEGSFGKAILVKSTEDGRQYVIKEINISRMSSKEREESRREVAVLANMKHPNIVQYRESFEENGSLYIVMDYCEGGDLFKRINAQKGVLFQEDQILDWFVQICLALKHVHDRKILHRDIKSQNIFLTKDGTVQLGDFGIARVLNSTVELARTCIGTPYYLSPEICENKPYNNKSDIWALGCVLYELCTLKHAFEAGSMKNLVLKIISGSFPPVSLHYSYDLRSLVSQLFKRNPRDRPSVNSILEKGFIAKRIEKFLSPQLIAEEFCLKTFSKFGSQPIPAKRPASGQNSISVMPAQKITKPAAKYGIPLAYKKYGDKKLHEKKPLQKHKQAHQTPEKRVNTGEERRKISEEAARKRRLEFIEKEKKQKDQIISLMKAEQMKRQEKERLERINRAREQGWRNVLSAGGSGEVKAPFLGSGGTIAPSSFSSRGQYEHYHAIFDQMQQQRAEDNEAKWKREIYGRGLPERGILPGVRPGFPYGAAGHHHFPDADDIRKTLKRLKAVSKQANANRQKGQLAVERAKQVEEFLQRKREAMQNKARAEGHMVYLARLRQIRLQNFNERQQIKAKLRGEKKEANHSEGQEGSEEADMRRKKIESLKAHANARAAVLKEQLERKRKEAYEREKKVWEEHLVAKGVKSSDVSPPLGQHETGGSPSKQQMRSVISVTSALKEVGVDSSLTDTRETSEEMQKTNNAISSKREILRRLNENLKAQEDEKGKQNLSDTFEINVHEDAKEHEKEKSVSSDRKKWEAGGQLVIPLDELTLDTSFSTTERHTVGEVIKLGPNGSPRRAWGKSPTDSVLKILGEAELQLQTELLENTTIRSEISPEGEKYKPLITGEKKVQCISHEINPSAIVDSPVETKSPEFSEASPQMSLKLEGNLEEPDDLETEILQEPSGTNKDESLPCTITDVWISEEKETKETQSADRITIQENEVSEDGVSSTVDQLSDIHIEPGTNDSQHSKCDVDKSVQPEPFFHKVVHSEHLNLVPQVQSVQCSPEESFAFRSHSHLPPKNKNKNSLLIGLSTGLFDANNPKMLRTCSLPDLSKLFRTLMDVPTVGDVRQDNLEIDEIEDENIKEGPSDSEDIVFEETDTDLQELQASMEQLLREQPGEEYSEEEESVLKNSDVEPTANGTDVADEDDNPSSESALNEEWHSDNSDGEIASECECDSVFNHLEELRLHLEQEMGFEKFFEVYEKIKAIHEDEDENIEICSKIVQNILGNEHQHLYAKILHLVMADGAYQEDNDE

Take `CCOc1cc(N2CCC(O)CC2)ccc1Nc1ncc2c(n1)N(C)c1ccccc1C(=O)N2C`: the IC50 in data set [1], in data set [2], in [3] and in data set [4] was more than 50 µM each time. Further, in data set [5], the inhibition – broadly, the drop in the measured response relative to a control, in per cent – at 50 µM is -27.3%. The inhibition in data set [6] is -0.3%; in data set [7], 3.5%; in data set [8] it was 7.5%; in data set [9] it was -3.8%; in data set [10], 2.6%. Besides, the Kd – broadly, a measure of binding affinity in units of concentration – in [11] came out at 0.19 µM. Also, the Cmax (usually the peak of the concentration-time curve) in data set [12] came to 522 nM. In data set [13], the Tmax (as a rule, the time from dosing to the highest level) was determined as 30 min. For the same molecule, the result in data set [14] was Active.
